Results on 13 molecules are retold here after PMC4930114 (ACS infectious diseases, 2015).

pEC50, pIC50, pKi: −log10 of the molar value. Where two headings read alike, the source gives them in different places.

In one data set the target is ROP18 (Toxoplasma gondii, UniProt Q2PAY2). Nature of the data set: biochemical.
The next data set has as its system CDK2. The note with it: 0.1 μM; ref GSK PKIS profiling (Figure S5); cited from earlier work.
Another data set has as its system RAW 264.7 macrophages. Nature of the data set: MTS-based cell growth assay. The following applies: Mus musculus, RAW264.7, 48 h, read-out: EC50 growth inhibition (MTS).
In the next data set the test system is TBK1. The note with it: 1 μM; ref GSK PKIS profiling (Table S1); cited from earlier work.
The test system of the next data set is CDK3/cyclinE. The note with it: 1 μM; ref GSK PKIS profiling (Table S1); cited from earlier work.
The next data set concerns MELK. The following applies: 1 μM; ref GSK PKIS profiling (Table S1); cited from earlier work.
The test system of a further data set is PDGFRβ. The note with it: 0.1 μM; ref GSK PKIS profiling (Figure S5); cited from earlier work.
The subject of data set [1] is ROP18 function in T. gondii infected RAW macrophages (Irga6 recruitment to PVM). Nature of the data set: Irga6. Type of data set: cell-based, Toxoplasma gondii. The note with it: 10 μM; for proportion of Irga6 positive vacuoles, visual scoring, Δrop18 parasites: Δrop18, IFN-γ-activated RAW macrophages; for amount of Irga6 recruitment, quantitative immunofluorescence, Δrop18 parasites: Δrop18, vs DMSO vehicle. An outline of the steps: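 RAW264.7 macrophages on coverslips (10^5/well) primed 24 h with 100 U/ml mouse IFNγ plus 1 ng/ml LPS. RH Δku80 tachyzoites (wild type or rop18-disrupted) at 10^5/ml pretreated 30 min at 37°C with 10 μM test compound or 0.1% DMSO, then invaded 30 min. Formaldehyde-fixed, Triton-permeabilized, stained for TgAldolase and Irga6 (mAb 10D7). Irga6-positive vacuoles scored visually; intensity quantified over parasite/PVM region.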

The test system of the next data set is PDGFRα. The following applies: 0.1 μM; ref GSK PKIS profiling (Figure S5); cited from earlier work.
Data set [2] concerns HepG2 hepatocarcinoma cells. The note with it: 10 μM (48 h stated for compound 10); cited from earlier work.
In another data set the test system is P. falciparum. The following applies: 2 μM; cited from earlier work.
Data set [3] concerns RAW264.7 macrophages. The experiment in a line: LDH release cytotoxicity. It is filed as cell-based, mouse. The following applies: 4 h incubation, 20 μM. For orientation: Release of lactate dehydrogenase indicates damage to the cell membrane.
Another data set relates to P. falciparum 3D7 strain. The following applies: 2 μM, 48 h; cited from earlier work.
Data set [4] concerns P. falciparum Dd2 strain (a multidrug resistant strain). The following applies: 2 μM, 48 h; cited from earlier work.
For data set [5], the system named is RAW264.7 macrophages. The experiment in a line: Phase contrast microscopy of host cell morphology. Type of data set: cell-based, mouse. The following applies: 10 μM, in as little as 30 min; rounding up and vesiculation.
Setting [6] is: IC50 μM FL-8, substrate peptide FL-8, same assay conditions as primary screen.
The mark [7] stands for this setting: IC50 μM FL-E, substrate peptide FL-E, same assay conditions as primary screen.

Sequence of ROP18 (Q2PAY2 98-554): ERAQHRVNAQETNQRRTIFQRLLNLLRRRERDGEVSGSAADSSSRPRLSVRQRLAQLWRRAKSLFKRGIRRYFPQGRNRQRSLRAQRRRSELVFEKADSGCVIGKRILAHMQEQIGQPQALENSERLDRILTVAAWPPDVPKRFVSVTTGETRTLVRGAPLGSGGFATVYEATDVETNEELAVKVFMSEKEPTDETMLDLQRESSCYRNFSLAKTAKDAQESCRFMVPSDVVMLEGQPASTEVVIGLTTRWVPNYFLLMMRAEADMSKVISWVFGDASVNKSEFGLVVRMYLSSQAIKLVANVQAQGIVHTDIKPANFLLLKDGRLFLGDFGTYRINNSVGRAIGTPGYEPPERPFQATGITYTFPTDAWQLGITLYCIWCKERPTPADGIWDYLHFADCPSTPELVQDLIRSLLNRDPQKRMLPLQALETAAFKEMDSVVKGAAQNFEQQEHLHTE

`NS(=O)(=O)c1ccc(N/C=C2\C(=O)Nc3ccc4ncsc4c32)cc1` [Compound 1, 4-[(7-hydroxy-6H-pyrrolo[2,3-g][1,3]benzothiazol-8-yl)methyleneamino]benzenesulfonamide]: the figures for the IC50 at ROP18 (setting [6]) and against ROP18 (setting [7]) were 1.21 µM and 2.48 µM, respectively.
For `CC(C)COC(=O)c1ccc2c(c1)/C(=C/Nc1ccc(S(N)(=O)=O)cc1)C(=O)N2` [Compound 2, isobutyl 2-hydroxy-3-[(4-sulfamoylphenyl)iminomethyl]-1H-indole-5-carboxylate], in the data set with CDK2, the “inhibition of CDK2” value is listed as more than 50%. Moreover, the pKi on ROP18 was 6.89. Besides, the IC50 against ROP18 (setting [6]) was 0.51 µM; against ROP18 (setting [7]), 0.29 µM. Moreover, the pEC50 in the data set on RAW 264.7 macrophages was 5.13. Also, the “inhibition of TBK1” value with TBK1 is recorded as more than 90%. Moreover, in the data set on CDK3/cyclinE, the “inhibition of CDK3/cyclinE” value is more than 90%. Moreover, the “inhibition of MELK” value in the data set on MELK is recorded as more than 90%. Besides, the “inhibition of PDGFRβ” value with PDGFRβ is more than 50%. For the same molecule, the “proportion of Irga6 positive vacuoles, visual scoring, Δrop18 parasites” value in [1] (vs DMSO vehicle) is listed as “did not lead to a significant increase or decrease”. Moreover, the “amount of Irga6 recruitment, quantitative immunofluorescence, Δrop18 parasites” value in data set [1] is “did not lead to a significant increase or decrease”. Besides, the “inhibition of PDGFRα” value with PDGFRα is listed as more than 50%.
Turning to `CC(C)(CO)CNC(=O)c1ccc2c(c1)C(=NNc1ccc(S(N)(=O)=O)cc1)C(=O)N2` [Compound 3, 2-hydroxy-N-(3-hydroxy-2,2-dimethyl-propyl)-3-(4-sulfamoylphenyl)azo-1H-indole-5-carboxamide], the values for the 50% inhibitory concentration (IC50) against ROP18 (setting [6]) and against ROP18 (setting [7]) were 0.65 µM and 0.19 µM, respectively.
Regarding `NS(=O)(=O)c1ccc(NN=C2C(=O)Nc3ccc(C(=O)NCc4ccncc4)cc32)cc1` [Compound 4, 2-hydroxy-N-(4-pyridylmethyl)-3-(4-sulfamoylphenyl)azo-1H-indole-5-carboxamide], the figures for the IC50 against ROP18 (setting [6]) and against ROP18 (setting [7]) were more than 10 µM and 2.66 µM, respectively.
For `O=S1(=O)CCc2ccc(Nc3nc(NC4CCNC4)nc4ccnc(O)c34)cc21` (stereo not shown) [Compound 5, 4-[(1,1-dioxo-2,3-dihydrobenzothiophen-6-yl)amino]-2-(pyrrolidin-3-ylamino)pyrido[4,3-d]pyrimidin-5-ol], in that order: more than 10 µM and 4.02 µM.
With `Oc1nccc2nc(NC3CCNC3)nc(Nc3cc(Cl)cc(Cl)c3)c12` (stereo not shown) [Compound 6, 4-(3,5-dichloroanilino)-2-(pyrrolidin-3-ylamino)pyrido[4,3-d]pyrimidin-5-ol], the IC50 on ROP18 (setting [6]) is more than 10 µM; on ROP18 (setting [7]), 7.49 µM.
As for `O=c1[nH]ccc2nc(NC3CCCNC3)nc(Nc3ccc(S(=O)(=O)N4CCOCC4)cc3)c12` (stereo not shown) [Compound 7, 4-(4-morpholinosulfonylanilino)-2-(3-piperidylamino)pyrido[4,3-d]pyrimidin-5-ol], the “growth inhibition of HepG2 cells” value in data set [2] was 13%. Besides, the “inhibition of P. falciparum growth” value with P. falciparum is listed as more than 95%. This molecule also gave a pKi at ROP18 of 6.57. Also, the half-inhibitory concentration (IC50) at ROP18 (setting [6]) came out at 0.4 µM; at ROP18 (setting [7]) it was 0.18 µM. Besides, the pEC50 in the data set with RAW 264.7 macrophages is 4.85. In [1] (wild type (RH), IFN-γ-activated RAW macrophages, vs DMSO vehicle), the “proportion of Irga6 positive vacuoles, visual scoring, wild type parasites” value was “did not result in a significant increase”. Moreover, in [1] (wild type (RH), vs DMSO vehicle), the “amount of Irga6 recruitment, quantitative immunofluorescence, wild type parasites” value is listed as “no significant increase”. The “proportion of Irga6 positive vacuoles, visual scoring, Δrop18 parasites” value in data set [1] (vs DMSO vehicle) is listed as “caused a reduction”. Besides, the “amount of Irga6 recruitment, quantitative immunofluorescence, Δrop18 parasites” value in data set [1] is “significantly lower”. In addition, the “increase in LDH release” value with RAW264.7 macrophages [3] stood at 12%.
As for `NS(=O)(=O)CCc1cccc(Nc2nccc(-c3c(-c4cccc(NC(=O)c5c(F)cccc5F)c4)nn4ccccc34)n2)c1` [Compound 8, 2,6-difluoro-<I>N</I>-[3-[3-[2-[3-(2-sulfamoylethyl)anilino]pyrimidin-4-yl]pyrazolo[1,5-a]pyridin-2-yl]phenyl]benzamide], the IC50 on ROP18 (setting [6]) was 0.63 µM; at ROP18 (setting [7]) it was 0.94 µM.
The like results for `CS(=O)(=O)Cc1ccc(Nc2nccc(-c3c(-c4cccc(NC(=O)C5CCCCC5)c4)nn4ncccc34)n2)cc1` [Compound 9, <I>N</I>-[3-[3-[2-[4-(methylsulfonylmethyl)anilino]pyrimidin-4-yl]pyrazolo[1,5-b]pyridazin-2-yl]phenyl]cyclohexanecarboxamide] were, in that order, more than 10 µM and more than 10 µM.
As for `CS(=O)(=O)Cc1ccc(Nc2nccc(-c3c(-c4cccc(NC(=O)c5c(F)cccc5F)c4)nn4ccccc34)n2)cc1` [Compound 10, 2,6-difluoro-<I>N</I>-[3-[3-[2-[4-(methylsulfonylmethyl)anilino]pyrimidin-4-yl]pyrazolo[1,5-a]pyridin-2-yl]phenyl]benzamide], the “growth inhibition of HepG2 cells” value in data set [2] is given as 78%. The “inhibition of 3D7 strain” value with P. falciparum 3D7 strain is reported as 99%. Besides, the IC50 worked out at 2.83 µM at ROP18 (setting [6]) and 1 µM at ROP18 (setting [7]). In the data set on RAW 264.7 macrophages, the pEC50 is 5.89. For the same molecule, the “inhibition of Dd2 strain” value in data set [4] is 75%. The “morphological damage to the host cells” value in the data set on RAW264.7 macrophages [5] is “rapid morphological damage”.
For the molecule `COc1ccc(NC(=O)Nc2nc(SCC(=O)C(C)(C)C)ns2)cc1` [Compound 11, 1-[3-(3,3-dimethyl-2-oxo-butyl)sulfanyl-1,2,4-thiadiazol-5-yl]-3-(4-methoxyphenyl)urea], the IC50 is more than 10 µM against ROP18 (setting [6]) and 6.44 µM at ROP18 (setting [7]).
As to `Cc1cccc(Nc2nc(NC3CCCCC3N)ncc2C(N)=O)c1` (stereo not shown) [Compound 13, 2-[(2-aminocyclohexyl)amino]-4-(3-methylanilino)pyrimidine-5-carboxamide], the values for the IC50 at ROP18 (setting [6]) and against ROP18 (setting [7]) were more than 10 µM and 6.66 µM, respectively.
In turn, `C[C@]12O[C@H](C[C@]1(O)CO)n1c3ccccc3c3c4c(c5c6ccccc6n2c5c31)CNC4=O` [Compound 14, (5S,6S,8R)-6-hydroxy-6-(hydroxymethyl)-5-methyl-5,6,7,8,14,15-hexahydro-13H-16-oxa-4b,8a,14-triaza-5,8-methanodibenzo[b,h]cycloocta[jkl]cyclopenta[e]-as-indacen-13-one, reference compound] had a pIC50 against ROP18 of 6.80.

One may read the IC50 as the concentration that inhibits the measured activity by half. A high value points to weaker potency. By pKi is commonly meant −log10 of the Ki, conventionally taken in molar units. A lower pKi goes with a high Ki. One may read the pEC50 as the EC50 on a negative log10 scale, so that one unit is a factor of ten. As usually defined, the pIC50 is −log10 of the IC50, conventionally taken in molar units. Higher therefore signals a small IC50.
